Results: ChEMBL document CHEMBL1287805, “abeo-abietanes from Teucrium polium roots as protective factors against oxidative stress” (Bioorg Med Chem, 2010)
The source made the active and inactive calls. The rule behind the calls is not given here.

Key:
Format in all cases: functional
[1] = test system: Radical scavenging activity; experiment: Antioxidant activity assessed as DPPH radical scavenging activity
Method in brief: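 DPPH absorbance at 515 nm read at 30 min against a blank. Compounds tested at 37.5, 75, 125 and 250 µM in triplicate, with Trolox as standard. IC50 is the concentration giving 50% inhibition of absorbance, taken from the plotted curves.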

[2] = Antioxidant activity against pentose 2-deoxyribose oxidation at 250 uM after 60 mins by TBA method
Method in brief: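 Deoxyribose assay in KH2PO4/KOH (10.0 mM, pH 7.4) with H2O2, EDTA, FeCl3 and ascorbic acid (each 100.0 µM) plus 2-deoxyribose (2.8 mM). Compound at final 37.5–250.0 µM, incubated at 37 °C for 1 h. TBA/TCA added, heated at 90 °C for 30 min, read at 532 nm. Result is percent antioxidant capacity versus blank. Triplicate.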

[3] = Antioxidant activity against lipid peroxidation assessed as TBARS production using rape seed oil after 60 mins
Method in brief: (§1)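 Rape seed oil emulsified with Tween-40 in Tris-HCl (0.2 M, pH 7.4). Test compound added at final 37.5, 75.0, 125.0 or 250.0 µM, then tubes held in a boiling water bath for 30 min. Absorbance read at 532 nm. Lipid peroxidation inhibition is given as percent versus a blank without compound. Triplicate.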

[4] = Antioxidant activity against bovine serum albumin oxidation after 60 mins
Method in brief: (§2)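 BSA (10 mg/mL) oxidised with H2O2 (1.0 mM) and FeSO4 (0.5 mM) in the presence of sample; shaken 10 min, then TCA (10.0%) precipitation at 4 °C. Pellet derivatised with DNPH (10 mM) in 2 N HCl for 1 h at room temperature, reprecipitated with cold TCA, washed, and dissolved in 6 M guanidine-HCl (pH 6.5). Protein carbonyl formation was measured.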

[5] = Antioxidant activity against lipid peroxidation assessed as TBARS production using rape seed oil at 250 uM after 60 mins; method in brief: as §1
[6] = Antioxidant activity against bovine serum albumin oxidation at 37.5 uM after 60 mins; method in brief: as §2

| SMILES | IC50 [1] | inhibition [2] | Activity [3] | Activity [4] | inhibition [5] | inhibition [6] |
| --- | --- | --- | --- | --- | --- | --- |
| C[C@@H]1Oc2c(O)c3c(c(O)c2[C@H]1O)C(=O)C(O)=C1[C@]3(C)CC[C@H]2C[C@@]12C | 84 µM | 50% | Dose-dependent effect | Dose-dependent effect |  |  |
| C[C@]12CC[C@H]3C[C@@]3(C)C1=C(O)C(=O)c1c2c(O)c2oc(CO)cc2c1O | 101 µM | inactive | Dose-dependent effect | Dose-dependent effect |  |  |
| C[C@H]1Cc2c(O)c3c(c(O)c2O1)[C@@]1(C)CCC(=O)C(C)(C)C1=C(O)C3=O [TEUVINCENONE A] | 63 µM | 50% | Dose-dependent effect | Dose-dependent effect |  |  |
| C[C@H]1Cc2c(O)c3c(c(O)c2O1)[C@@]1(C)CC[C@H]2C[C@@]2(C)C1=C(O)C3=O [TEUVINCENONE C] | 97 µM | 50% | Dose-dependent effect | Dose-dependent effect |  |  |
| CC1(C)CCC[C@@]2(C)C1=C(O)C(=O)c1c(O)c3c(c(O)c12)O[C@@H](CO)C3 [VILLOSIN C] | 86 µM | 50% | Dose-dependent effect | Dose-dependent effect |  |  |
| C[C@H]1Cc2c(O)c3c(c(O)c2O1)[C@@]1(C)CCCC(C)(C)C1=C(O)C3=O [TEUVINCENONE B] | 55 µM | 50% | Dose-dependent effect | Dose-dependent effect |  |  |
| C[C@H]1Cc2c(O)c3c(c(O)c2O1)[C@@]1(C)CC[C@H]2C[C@@]2(C)[C@@H]1CC3=O [TEUVINCENONE D] | 111 µM | 50% | Dose-dependent effect | Dose-dependent effect |  |  |
| CC1(C)CCC[C@@]2(C)C1=C(O)C(=O)c1c2c(O)c2oc(CO)cc2c1O | 120 µM | 50% | Dose-dependent effect | Dose-dependent effect |  |  |
| Cc1c(C)c2c(c(C)c1O)CCC(C)(C(=O)O)O2 (stereo not given) [TROLOX] | 24 µM |  |  |  |  |  |
| Cc1cc2c(O)c3c(c(O)c2o1)[C@@]1(C)CC[C@H]2C[C@@]2(C)[C@@H]1CC3=O | 130 µM | 50% | Dose-dependent effect | Dose-dependent effect |  |  |
| Cc1cc2c(O)c3c(c(O)c2o1)[C@@]1(C)CC[C@H]2C[C@@]2(C)C1=C(O)C3=O | 55 µM | inactive | Dose-dependent effect | Dose-dependent effect | 76.9% | 31% |
| C[C@@H]1Oc2c(O)c3c(c(O)c2[C@H]1O)C(=O)C(O)=C1C(C)(C)CCC[C@@]13C | 71 µM | 50% | Dose-dependent effect | Dose-dependent effect |  |  |
| Cc1cc2c(O)c3c(c(O)c2o1)[C@@]1(C)CCC(=O)C(C)(C)C1=C(O)C3=O | 64 µM | 50% | Dose-dependent effect | Dose-dependent effect |  |  |
| Cc1cc2c(O)c3c(c(O)c2o1)[C@@]1(C)CCCC(C)(C)C1=C(O)C3=O | 76 µM | inactive | Dose-dependent effect | Dose-dependent effect |  |  |
